The source made the active and inactive calls. The rule behind the calls is not given here.
Key:
[1] = system: Mus musculus; assay: Protection against LPS-induced C57BL/6 mouse model of acute lung injury assessed as reduction in protein level in BALF at 20 mg/kg, po administered 3 times for every 12 hrs followed by LPS stimulation at 5 mg/kg and measured after 6 hrs; format: functional, organism-based; conditions: time 30.0 hrs
Procedure, shortened: (§1)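 C57BL/6 mice, 6 per group. Gavaged at 20 mg/kg three times at 12 h intervals; controls received saline, and dexamethasone 20 mg/kg served as reference. After the last dose, LPS 5 mg/kg given intratracheally. At 6 h, blood collected for serum IL-6 by ELISA. Left lung lavaged with 3 × 200 μL saline, and BALF assayed for IL-6, total protein and neutrophil count. Mean ± SEM, n = 6.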

[2] = system: J774.A1; assay: Inhibition of LPS-induced NF-kappaB activation in mouse J774.A1 cells assessed as reduction in p65 phosphorylation at 5 to 20 uM pretreated for 2 hrs followed by LPS stimulation and measured after 30 mins by Western blot analysis; format: cell-based; conditions: dose 5-20 µM, time 2.5 hrs
Procedure, shortened: (§2)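 J774A.1 macrophages pretreated with 20, 10 or 5 μM for 2 h, then LPS 0.5 μg/mL for 30 min. RIPA lysates quantified by Bradford. 40 μg run on 12.5 % SDS-PAGE and transferred to PVDF. Blocked 1.5 h in BSA, primary antibody overnight at 4 °C, secondary 2 h at room temperature, detected by ECL.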

[3] = system: J774.A1; assay: Antiinflammatory activity in LPS-induced mouse J774.A1 cells assessed as inhibition of IL-6 production pretreated for 30 mins followed by LPS stimulation and measured after 24 hrs by ELISA; format: functional, cell-based
Procedure, shortened: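 Cells pretreated 30 min with a gradient of concentrations (2.5–10 μM range) or DMSO, then given LPS 0.5 μg/mL for 24 h. IL-6 in medium measured by ELISA and normalised to living cell number by MTT. Expressed as % of the LPS group, mean ± SEM of triplicates. IC50 taken from the concentration-response.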

[4] = Acute toxicity in male ICR mouse assessed as fatality at 500 to 1000 mg/kg, po administered daily for 10 days and measured daily; format: organism-based; conditions: in vivo, 240 h, dose 500-1000 mg/kg, time 10 day
Procedure, shortened: (§3)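 Male ICR mice (8 weeks, 30 g ± 2 g), acclimatised 1 week, randomised into 1000 mg/kg, 500 mg/kg and untreated control groups (n = 24 total). Dosed by daily gavage, compound dissolved in 0.5 % DMSO then added to normal saline. Body weight and behaviour recorded daily. Euthanised after 10 days; heart, liver, spleen, lung and kidney examined by H&E staining.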

[5] = system: J774.A1; assay: Inhibition of LPS-induced MAPK activation in mouse J774.A1 cells assessed as reduction in p38 phosphorylation at 5 to 20 uM pretreated for 2 hrs followed by LPS stimulation and measured after 30 mins by Western blot analysis; format: cell-based; conditions: dose 5-20 µM, time 2.5 hrs; procedure, shortened: as §2
[6] = Acute toxicity in male ICR mouse assessed as histopathological changes in kidney at 500 to 1000 mg/kg, po administered daily for 10 days by H and E staining based analysis; format: organism-based; conditions: in vivo, 240 h, dose 500-1000 mg/kg, time 10 day; procedure, shortened: as §3
[7] = system: Mus musculus; assay: Protection against LPS-induced C57BL/6 mouse model of acute lung injury assessed as reduction in destruction of the alveolar cell structure at 20 mg/kg, po administered 3 times for every 12 hrs followed by LPS stimulation at 5 mg/kg and measured after 6 hrs by H and E staining based analysis; format: functional, organism-based; conditions: time 30.0 hrs
Procedure, shortened: (§4)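 LPS-induced ALI in C57BL/6 mice: 20 mg/kg orally three times at 12 h intervals, then intratracheal LPS 5 mg/kg, killed at 6 h. Lungs paraffin-embedded, cut into 5 μm sections and H&E stained. Viewed at ×20.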

[8] = system: Mus musculus; assay: Protection against LPS-induced C57BL/6 mouse model of acute lung injury assessed as reduction in number of neutrophils in BALF at 20 mg/kg, po administered 3 times for every 12 hrs followed by LPS stimulation at 5 mg/kg and measured after 6 hrs; format: functional, organism-based; conditions: time 30.0 hrs; procedure, shortened: as §1
[9] = system: J774.A1; assay: Antiinflammatory activity in LPS-induced mouse J774.a1 cells assessed as inhibition of IL-6 production by measuring fold change at 10 uM pretreated for 2 hrs followed by LPS stimulation and measured after 30 mins by ELISA relative to 4-hydroxycoumarin; format: functional; conditions: time 2.5 hrs
[10] = AUC (0 to infinity) in male Sprague-Dawley rat at 10 mg/kg, po measured upto 24 hrs by triple quadrupole mass spectrometric analysis; format: ADME, organism-based; conditions: in vivo
Procedure, shortened: (§5)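 Male SD rats (8 weeks, 200 g ± 20 g), n = 3 per route. Oral: 10 mg/kg by gavage in 0.05 % DMSO/normal saline, tail-vein blood at 13 times from 10 min to 24 h. IV: 1 mg/kg tail vein in 5 % DMSO/30 % PEG400/65 % saline, 14 samples from 5 min to 24 h. Heparinised plasma precipitated with acetonitrile containing internal standard. Non-compartmental analysis on mean concentrations.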

[11] = system: Mus musculus; assay: Protection against LPS-induced C57BL/6 mouse model of acute lung injury assessed as reduction in inflammatory cell infiltration in lung at 20 mg/kg, po administered 3 times for every 12 hrs followed by LPS stimulation at 5 mg/kg and measured after 6 hrs by immunohistochemical staining based analysis; format: functional, organism-based; conditions: time 30.0 hrs
Procedure, shortened: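 LPS-induced ALI in C57BL/6 mice: 20 mg/kg orally three times at 12 h intervals, then intratracheal LPS 5 mg/kg, lungs taken at 6 h. F4/80 IHC: xylene deparaffinisation, citrate pH 6 retrieval for 25 min, primary antibody at 4 °C for 12 h, secondary 1:2000, DAB and hematoxylin. Viewed at ×20.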

[12] = system: J774.A1; assay: Inhibition of LPS-induced NF-kappaB activation in mouse J774.A1 cells assessed as reduction in IkappaBalpha degradation at 5 to 20 uM pretreated for 2 hrs followed by LPS stimulation and measured after 30 mins by Western blot analysis; format: cell-based; conditions: dose 5-20 µM, time 2.5 hrs; procedure, shortened: as §2
[13] = system: Mus musculus; assay: Protection against LPS-induced C57BL/6 mouse model of acute lung injury assessed as reduction in immune markers in lungs at 20 mg/kg, po administered 3 times for every 12 hrs followed by LPS stimulation at 5 mg/kg and measured after 6 hrs by H and E staining based analysis; format: functional, organism-based; conditions: time 30.0 hrs; procedure, shortened: as §4
[14] = system: Mus musculus; assay: Antiinflammatory activity in DSS-induced male C57BL/6 mouse model of inflammatory bowel disease assessed as reduction in F4/80 positive cell population in intestine at 20 mg/kg, IG administered with compound and DSS for 7 days followed by DSS replacement with distilled water for 3 days by immunohistochemistry staining based analysis; format: functional, organism-based; conditions: time 10.0 day
Procedure, shortened: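 DSS colitis in C57BL/6 mice (2.5 % DSS for 7 days, then water for 3 days), 20 mg/kg po daily in DMSO/CMC-Na, n = 6. Colon fixed in 4 % formaldehyde. For IHC: deparaffinised in xylene, antigen retrieval by boiling in citrate buffer pH 6 for 25 min, primary antibody at 4 °C for 12 h, secondary 1:2000, then DAB with hematoxylin counterstain.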

[15] = Tmax in male Sprague-Dawley rat at 10 mg/kg, po measured upto 24 hrs by triple quadrupole mass spectrometric analysis; format: ADME, organism-based; conditions: in vivo; procedure, shortened: as §5
[16] = Acute toxicity in male ICR mouse assessed as reduction in body weight at 500 to 1000 mg/kg, po administered daily for 10 days and measured daily for 2 to 10 days; format: organism-based; conditions: in vivo, 240 h, dose 500-1000 mg/kg, time 10 day; procedure, shortened: as §3

## CC(=O)N1CCN(CCOc2cc(=O)oc3ccccc23)CC1
[1]
  Activity: Active
[2]
  inhibition: inactive
[3]
  IC50: 4.57 µM
[3]; time 24.5 hrs
  Activity: Dose-Dependent Effect
[4]
  Activity: Non-Toxic
[5]
  inhibition: Active
[6]
  Activity: Non-Toxic
[7]
  Activity: Active
[8]
  Activity: Active
[9]
  fold change (FC): 3
[10]
  AUC(0-inf): 3260 ng·h/mL
[11]
  Activity: Active
[12]
  inhibition: inactive
[13]
  Activity: Active
[14]
  Activity: Active
[15]
  Tmax: 40.2 min
[16]
  Activity: Non-Toxic
